Measurements published in ChEMBL document CHEMBL4334471, “Discovery of 1,8-disubstituted-[1,2,3]triazolo[4,5-c]quinoline derivatives as a new class of Hippo signaling pathway inhibitors” (Bioorg Med Chem Lett, 2019).

What was measured:
[1] = test system: A549; test: Inhibition of hippo signalling protein in human A549 cells cotransfected with CTGF promoter-driven firefly luciferase and CMV promoter-driven renilla luciferase gene incubated for 24 hrs by dual-luciferase gene assay; format: cell-based
In short: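 Dual-luciferase reporter read-out in A549-CTGF cells after 24 h culture with compound. Firefly luciferase is expressed relative to DMSO-treated cells, set as 1. Screening used 10 µM. Values are mean ± SEM of three independent experiments.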

[2] = target: Calcium/calmodulin-dependent protein kinase type II subunit alpha (Homo sapiens) (UniProt Q9UQM7); test: Inhibition of recombinant full length human CaMK2alpha assessed as residual activity at 10 uM using KKLNRTLSFAEPG as substrate incubated for 40 mins in presence of [gamma-33ATP] by scintillation counting based radiometry assay relative to control
[3] = test system: Calcium/calmodulin-dependent protein kinase kinase 2 (Homo sapiens), Q96RR4 [T85S]; test: Inhibition of recombinant full length human CaMKK2 T85S mutant assessed as residual activity at 10 uM using […] incubated for 40 mins in presence of [gamma-33ATP] by scintillation counting based radiometry assay relative to control
[4] = target: CDK6/cyclin D3 (Homo sapiens) (UniProt P30281+Q00534); test: Inhibition of recombinant full length human CDK6/cyclinD3 assessed as residual activity at 10 uM using histone H1 as substrate incubated for 40 mins in presence of [gamma-33ATP] by scintillation counting based radiometry assay relative to control; format: protein-complex assay
[5] = target: Cyclin-dependent kinase-like 2 (Homo sapiens) (UniProt Q92772); test: Inhibition of recombinant full length human CDKL2 assessed as residual activity at 10 uM in presence of [gamma-33ATP] by scintillation counting based radiometry assay relative to control
[6] = test system: RAF proto-oncogene serine/threonine-protein kinase (Homo sapiens), P04049 [Y340D,Y341D]; test: Inhibition of recombinant human C-Raf Y340D/Y341D mutant (306 to end residues) assessed as residual activity at 10 uM poly(Glu, Tyr) 4:1 as substrate incubated 40 mins in presence of [gamma-33ATP] by scintillation counting based radiometry assay relative to control
[7] = target: Serine/threonine-protein kinase 17A (Homo sapiens) (UniProt Q9UEE5); test: Inhibition of recombinant human DRAK1 assessed as residual activity at 10 uM using KKLNRTLSFAEPG as substrate at 40 mins in presence of [gamma-33ATP] by scintillation counting based radiometry assay relative to control
[8] = organism: Homo sapiens; test: Inhibition of recombinant human FLT4 V1128L/H1146R mutant (800 to end residues) assessed as residual activity at 10 uM using GGEEEEYFELVKKKK as substrate at 40 mins in presence of [gamma-33ATP] by scintillation counting based radiometry assay relative to control
[9] = target: Serine/threonine-protein kinase MAK (Homo sapiens) (UniProt P20794); test: Inhibition of recombinant human MAK assessed as residual activity at 10 uM using RRRFRPASPLRGPPK as substrate after 120 mins in presence of [gamma-33ATP] by scintillation counting based radiometry assay relative to control
[10] = test system: Hepatocyte growth factor receptor (Homo sapiens), P08581 [Y1230C]; test: Inhibition of recombinant human MET A1209G/V1290L/Y1248C mutant (974 to end residues) assessed as residual activity at 10 uM using KKKGQEEEYVFIE as substrate incubated for 40 mins in presence of [gamma-33ATP by scintillation counting based radiometry assay relative to control
[11] = test system: Hepatocyte growth factor receptor (Homo sapiens), P08581 [Y1230D]; test: Inhibition of recombinant human MET A1209G/V1290L/Y1248D mutant (974 to end residues) assessed as residual activity at 10 uM using KKKGQEEEYVFIE as substrate incubated for 40 mins in presence of [gamma-33ATP by scintillation counting based radiometry assay relative to control
[12] = target: Misshapen-like kinase 1 (Homo sapiens) (UniProt Q8N4C8); test: Inhibition of recombinant human MINK (1 to 320 residues) assessed as residual activity at 10 uM using myelin basic protein as substrate incubated for 40 mins in presence of [gamma-33ATP by scintillation counting based radiometry assay relative to control
[13] = target: Serine/threonine-protein kinase NIM1 (Homo sapiens) (UniProt Q8IY84); test: Inhibition of recombinant full length human NIM1 assessed as residual activity at 10 uM using KKKVSRSGLYRSPSMPENLNRPR as substrate measured after 40 mins in presence of [gamma33P]ATP by scintillation counting based radiometry assay relative to control
[14] = target: Serine/threonine-protein kinase PAK 5 (Homo sapiens) (UniProt Q9P286); test: Inhibition of recombinant human PAK5 (425 to end residues) assessed as residual activity at 10 uM using RRRLSFAEPG as substrate measured after 40 mins in presence of [gamma33P]ATP by scintillation counting based radiometry assay relative to control
[15] = target: Ribosomal protein S6 kinase alpha-1 (Homo sapiens) (UniProt Q15418); test: Inhibition of recombinant full length human Rsk1 assessed as residual activity at 10 uM using KKKNRTLSVA as substrate incubated for 40 mins in presence of [gamma33P]ATP by scintillation counting based radiometry assay relative to control
[16] = test system: Mitogen-activated protein kinase 14 (Homo sapiens), Q16539 [T106M]; test: Inhibition of recombinant human full length SAPK2a T106M mutant assessed as residual activity at 10 uM using myelin basic protein as substrate incubated for 40 mins in presence of [gamma33P]ATP by scintillation counting based radiometry assay relative to control
[17] = target: Serine/threonine-protein kinase SIK3 (Homo sapiens) (UniProt Q9Y2K2); test: Inhibition of recombinant human SIK3 (1 to 307 residues) assessed as residual activity at 10 uM using KKKVSRSGLYRSPSMPENLNRPR as substrate incubated for 40 mins in presence of [gamma33P]ATP by scintillation counting based radiometry assay relative to control
[18] = test system: TGF-beta receptor type-1 (Homo sapiens), P36897 [T204D]; test: Inhibition of recombinant human TGFBR1 T204D mutant (200 to end residues) assessed as residual activity at 10 uM using casein as substrate incubated for 40 mins in presence of [gamma33P]ATP by scintillation counting based radiometry assay relative to control
[19] = target: Tribbles homolog 2 (Homo sapiens) (UniProt Q92519); test: Inhibition of recombinant full-length human TRB2 assessed as residual activity at 10 uM using RRRFRPASPLRGPPK as substrate incubated for 120 mins in presence of [gamma33P]ATP by scintillation counting based radiometry assay relative to control
[20] = organism: Homo sapiens; test: Inhibition of recombinant human full length PI3K p110/p65 assessed as residual activity at 10 uM using phosphatidylinositol-4, 5-bisphosphate as substrate incubated for 40 mins in presence of [gamma33P]ATP by scintillation counting based radiometry assay relative to control

Serine/threonine-protein kinase 17A (Homo sapiens), sequence (Q9UEE5 whole entry): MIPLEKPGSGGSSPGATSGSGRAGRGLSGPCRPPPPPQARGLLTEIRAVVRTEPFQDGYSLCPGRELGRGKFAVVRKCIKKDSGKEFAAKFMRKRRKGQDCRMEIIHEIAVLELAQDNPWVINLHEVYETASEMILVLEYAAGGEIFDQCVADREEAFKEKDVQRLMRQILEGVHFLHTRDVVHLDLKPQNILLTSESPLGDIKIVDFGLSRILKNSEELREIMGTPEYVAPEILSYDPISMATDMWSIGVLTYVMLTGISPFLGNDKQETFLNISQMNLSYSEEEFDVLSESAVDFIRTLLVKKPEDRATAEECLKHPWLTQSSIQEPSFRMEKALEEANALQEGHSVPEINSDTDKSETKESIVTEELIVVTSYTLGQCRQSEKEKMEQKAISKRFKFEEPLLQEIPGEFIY
TGF-beta receptor type-1 (Homo sapiens), P36897 [T204D], sequence (P36897 whole entry T204D): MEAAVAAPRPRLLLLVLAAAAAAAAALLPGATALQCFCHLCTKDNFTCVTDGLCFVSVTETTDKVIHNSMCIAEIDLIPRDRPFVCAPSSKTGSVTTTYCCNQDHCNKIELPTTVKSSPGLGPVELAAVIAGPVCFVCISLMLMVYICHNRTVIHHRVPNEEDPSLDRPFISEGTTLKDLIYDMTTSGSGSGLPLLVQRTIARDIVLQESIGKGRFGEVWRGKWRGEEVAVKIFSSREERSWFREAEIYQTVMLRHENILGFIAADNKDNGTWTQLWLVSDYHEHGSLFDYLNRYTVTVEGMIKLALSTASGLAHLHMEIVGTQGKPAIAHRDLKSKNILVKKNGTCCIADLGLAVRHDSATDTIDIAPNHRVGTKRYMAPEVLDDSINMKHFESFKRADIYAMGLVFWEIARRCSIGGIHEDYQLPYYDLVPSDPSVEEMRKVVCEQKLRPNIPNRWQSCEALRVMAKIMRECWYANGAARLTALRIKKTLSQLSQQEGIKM
Serine/threonine-protein kinase PAK 5 (Homo sapiens), sequence (Q9P286 whole entry, looked up): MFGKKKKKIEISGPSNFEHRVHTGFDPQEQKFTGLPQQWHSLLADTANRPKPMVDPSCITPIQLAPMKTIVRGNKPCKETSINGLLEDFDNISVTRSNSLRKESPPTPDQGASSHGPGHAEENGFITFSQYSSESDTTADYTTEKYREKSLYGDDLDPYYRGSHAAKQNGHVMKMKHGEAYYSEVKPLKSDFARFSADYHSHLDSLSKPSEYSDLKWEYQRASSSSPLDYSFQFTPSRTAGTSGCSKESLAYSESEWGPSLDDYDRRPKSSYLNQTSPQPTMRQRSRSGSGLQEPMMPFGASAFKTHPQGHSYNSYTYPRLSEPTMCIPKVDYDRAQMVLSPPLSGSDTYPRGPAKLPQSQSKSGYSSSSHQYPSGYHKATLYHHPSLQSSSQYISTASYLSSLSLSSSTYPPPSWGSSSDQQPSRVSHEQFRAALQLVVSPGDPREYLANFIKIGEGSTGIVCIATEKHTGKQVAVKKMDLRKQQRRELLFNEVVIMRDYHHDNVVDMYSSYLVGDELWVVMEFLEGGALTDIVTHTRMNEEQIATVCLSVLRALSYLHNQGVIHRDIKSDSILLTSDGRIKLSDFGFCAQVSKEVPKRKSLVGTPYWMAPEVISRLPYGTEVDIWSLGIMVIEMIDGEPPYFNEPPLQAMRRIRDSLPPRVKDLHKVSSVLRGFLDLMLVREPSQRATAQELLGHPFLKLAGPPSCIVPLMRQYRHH
Misshapen-like kinase 1 (Homo sapiens), sequence (Q8N4C8 whole entry, looked up, the tested form may be a part): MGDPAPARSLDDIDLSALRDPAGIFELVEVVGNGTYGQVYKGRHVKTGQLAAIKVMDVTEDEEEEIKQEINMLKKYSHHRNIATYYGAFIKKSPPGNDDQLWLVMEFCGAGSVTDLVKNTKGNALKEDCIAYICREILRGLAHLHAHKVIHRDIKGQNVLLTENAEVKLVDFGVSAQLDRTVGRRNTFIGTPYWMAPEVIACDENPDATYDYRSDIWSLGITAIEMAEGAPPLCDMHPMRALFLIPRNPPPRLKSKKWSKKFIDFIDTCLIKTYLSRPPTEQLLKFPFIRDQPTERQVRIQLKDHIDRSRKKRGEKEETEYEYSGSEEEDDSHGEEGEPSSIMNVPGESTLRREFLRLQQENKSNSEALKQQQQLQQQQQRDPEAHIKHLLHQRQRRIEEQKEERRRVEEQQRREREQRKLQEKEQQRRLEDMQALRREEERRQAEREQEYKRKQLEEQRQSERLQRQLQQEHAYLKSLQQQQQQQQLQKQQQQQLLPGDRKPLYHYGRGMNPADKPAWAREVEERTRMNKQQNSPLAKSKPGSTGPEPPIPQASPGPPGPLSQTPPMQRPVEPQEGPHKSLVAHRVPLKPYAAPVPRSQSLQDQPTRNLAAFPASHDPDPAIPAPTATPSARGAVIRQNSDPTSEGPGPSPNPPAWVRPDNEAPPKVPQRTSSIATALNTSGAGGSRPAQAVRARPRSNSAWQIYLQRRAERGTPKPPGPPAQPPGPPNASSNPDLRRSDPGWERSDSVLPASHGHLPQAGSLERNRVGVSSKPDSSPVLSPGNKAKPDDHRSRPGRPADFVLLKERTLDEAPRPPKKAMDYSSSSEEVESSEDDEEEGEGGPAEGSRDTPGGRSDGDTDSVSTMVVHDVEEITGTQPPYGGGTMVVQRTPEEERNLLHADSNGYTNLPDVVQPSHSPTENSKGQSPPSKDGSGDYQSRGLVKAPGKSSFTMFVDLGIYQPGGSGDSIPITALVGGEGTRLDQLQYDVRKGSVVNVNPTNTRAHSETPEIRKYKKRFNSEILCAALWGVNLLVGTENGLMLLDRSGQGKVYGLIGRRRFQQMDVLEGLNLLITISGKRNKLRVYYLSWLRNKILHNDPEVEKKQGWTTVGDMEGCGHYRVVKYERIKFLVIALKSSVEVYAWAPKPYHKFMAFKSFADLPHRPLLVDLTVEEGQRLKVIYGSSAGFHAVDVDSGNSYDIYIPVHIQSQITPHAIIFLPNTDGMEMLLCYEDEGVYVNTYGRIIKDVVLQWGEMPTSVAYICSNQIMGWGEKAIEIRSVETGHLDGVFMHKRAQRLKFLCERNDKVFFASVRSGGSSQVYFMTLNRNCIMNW
Serine/threonine-protein kinase MAK (Homo sapiens), sequence (P20794 whole entry): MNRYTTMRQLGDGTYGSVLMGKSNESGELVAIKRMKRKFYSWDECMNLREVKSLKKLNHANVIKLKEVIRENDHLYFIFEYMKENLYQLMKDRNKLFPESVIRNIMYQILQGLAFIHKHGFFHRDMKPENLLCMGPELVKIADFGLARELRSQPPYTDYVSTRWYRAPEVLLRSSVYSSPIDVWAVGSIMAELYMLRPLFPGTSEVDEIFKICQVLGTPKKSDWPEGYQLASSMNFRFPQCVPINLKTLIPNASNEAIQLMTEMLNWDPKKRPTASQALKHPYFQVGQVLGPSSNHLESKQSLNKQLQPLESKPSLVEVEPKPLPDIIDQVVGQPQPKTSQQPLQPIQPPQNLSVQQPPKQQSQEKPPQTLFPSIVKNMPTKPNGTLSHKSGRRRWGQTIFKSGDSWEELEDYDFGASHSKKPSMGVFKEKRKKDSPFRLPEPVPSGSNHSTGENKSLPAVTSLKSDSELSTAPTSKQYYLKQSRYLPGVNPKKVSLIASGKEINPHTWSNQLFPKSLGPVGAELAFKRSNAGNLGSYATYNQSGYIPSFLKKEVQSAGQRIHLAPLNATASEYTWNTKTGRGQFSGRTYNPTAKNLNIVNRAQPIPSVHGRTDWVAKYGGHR
Ribosomal protein S6 kinase alpha-1 (Homo sapiens), sequence (Q15418 whole entry): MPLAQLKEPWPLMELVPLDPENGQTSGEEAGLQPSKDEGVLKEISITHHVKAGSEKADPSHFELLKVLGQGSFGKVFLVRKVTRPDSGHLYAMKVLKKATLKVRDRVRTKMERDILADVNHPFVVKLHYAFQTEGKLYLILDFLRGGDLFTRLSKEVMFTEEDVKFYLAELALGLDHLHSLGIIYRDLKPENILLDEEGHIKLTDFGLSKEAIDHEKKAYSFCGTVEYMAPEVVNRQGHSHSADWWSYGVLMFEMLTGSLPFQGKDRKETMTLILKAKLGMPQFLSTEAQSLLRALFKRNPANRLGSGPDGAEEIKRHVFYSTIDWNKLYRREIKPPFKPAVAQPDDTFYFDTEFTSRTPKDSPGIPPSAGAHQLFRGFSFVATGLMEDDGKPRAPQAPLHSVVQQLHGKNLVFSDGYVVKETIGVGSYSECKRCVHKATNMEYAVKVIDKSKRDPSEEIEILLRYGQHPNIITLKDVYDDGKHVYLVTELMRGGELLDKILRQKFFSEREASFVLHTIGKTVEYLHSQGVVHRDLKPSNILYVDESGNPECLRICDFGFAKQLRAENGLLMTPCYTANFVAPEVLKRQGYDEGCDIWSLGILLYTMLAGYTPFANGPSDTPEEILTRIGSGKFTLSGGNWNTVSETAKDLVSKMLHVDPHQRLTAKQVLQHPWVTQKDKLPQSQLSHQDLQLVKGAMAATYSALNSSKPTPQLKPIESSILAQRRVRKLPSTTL
Calcium/calmodulin-dependent protein kinase type II subunit alpha (Homo sapiens), sequence (Q9UQM7 whole entry): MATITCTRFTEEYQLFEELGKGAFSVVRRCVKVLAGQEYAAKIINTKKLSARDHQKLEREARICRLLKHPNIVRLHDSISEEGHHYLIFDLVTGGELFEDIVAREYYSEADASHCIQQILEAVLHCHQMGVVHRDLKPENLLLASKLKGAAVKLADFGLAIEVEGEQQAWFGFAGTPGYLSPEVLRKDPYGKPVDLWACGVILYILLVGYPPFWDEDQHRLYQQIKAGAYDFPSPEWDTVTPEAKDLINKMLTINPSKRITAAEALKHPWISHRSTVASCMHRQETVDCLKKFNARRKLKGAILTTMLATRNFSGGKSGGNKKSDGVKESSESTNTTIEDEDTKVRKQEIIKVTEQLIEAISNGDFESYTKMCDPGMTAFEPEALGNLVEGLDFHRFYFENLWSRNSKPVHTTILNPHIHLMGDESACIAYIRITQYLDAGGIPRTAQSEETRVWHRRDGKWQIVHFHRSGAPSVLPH

For `C[C@@H](c1ccccc1)n1nnc2cnc3ccc(-c4cnc5[nH]ccc5c4)cc3c21`, the inhibition [1] was “Dose-dependent effect”, the Activity [2] was 50% and the Activity [3] was 79%. For the same compound, the Activity [4] was 92%, the Activity [5] was 56% and the Activity [6] was 77%. It also gave an Activity [7] of 60%, an Activity [8] of 13% and an Activity [9] of 87%. For the same compound, the Activity [10] was 49%, the Activity [11] was 70% and the Activity [12] was 81%. It also gave an Activity [13] of 99%, an Activity [14] of 90% and an Activity [15] of 46%. It also gave an Activity [16] of 97%, an Activity [17] of 20% and an Activity [18] of 97%. The Activity [19] was 86% and the Activity [20] was 3%.
